Assay results taken from ChEMBL document CHEMBL4308858 (Eur J Med Chem, 2018).
Active and inactive are the calls of the source. The calls are words filed in the database; no cut-off is given here.

What was measured:
[1] = target: T1, Anoctamin-1 (Homo sapiens, UniProt Q5XXA6); experiment: Inhibition of YFP-fused ANO1 (unknown origin) expressed in FRT cells after 20 mins by fluorescence quenching method; type: cell-based
T1 sequence (Q5XXA6 whole entry): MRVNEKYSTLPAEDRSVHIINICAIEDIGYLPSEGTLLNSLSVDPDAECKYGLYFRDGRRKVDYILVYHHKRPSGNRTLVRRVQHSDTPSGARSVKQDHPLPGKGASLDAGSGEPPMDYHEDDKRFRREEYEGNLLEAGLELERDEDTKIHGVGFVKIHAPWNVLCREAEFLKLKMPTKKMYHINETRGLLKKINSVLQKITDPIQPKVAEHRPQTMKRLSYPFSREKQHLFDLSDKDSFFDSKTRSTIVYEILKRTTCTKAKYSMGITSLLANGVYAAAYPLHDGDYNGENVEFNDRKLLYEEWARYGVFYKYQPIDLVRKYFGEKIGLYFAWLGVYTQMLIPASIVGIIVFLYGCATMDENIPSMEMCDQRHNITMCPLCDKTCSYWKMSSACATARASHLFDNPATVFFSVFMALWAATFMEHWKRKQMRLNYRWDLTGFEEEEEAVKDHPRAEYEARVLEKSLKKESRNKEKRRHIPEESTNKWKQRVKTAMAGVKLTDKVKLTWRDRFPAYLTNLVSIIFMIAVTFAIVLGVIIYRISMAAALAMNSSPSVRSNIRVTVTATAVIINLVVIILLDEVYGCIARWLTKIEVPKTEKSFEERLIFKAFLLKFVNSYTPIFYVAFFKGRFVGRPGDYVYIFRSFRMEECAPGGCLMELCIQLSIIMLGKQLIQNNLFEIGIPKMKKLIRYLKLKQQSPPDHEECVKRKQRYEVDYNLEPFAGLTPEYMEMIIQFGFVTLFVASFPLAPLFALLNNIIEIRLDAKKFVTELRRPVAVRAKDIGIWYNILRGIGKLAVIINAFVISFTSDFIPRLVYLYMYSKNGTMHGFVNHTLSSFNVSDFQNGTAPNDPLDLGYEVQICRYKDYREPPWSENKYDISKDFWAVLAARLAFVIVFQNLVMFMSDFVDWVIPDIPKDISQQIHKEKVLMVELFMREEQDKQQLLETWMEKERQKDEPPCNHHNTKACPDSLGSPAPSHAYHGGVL

[2] = target: T2, Anoctamin-2 (Homo sapiens, UniProt Q9NQ90); experiment: Inhibition of YFP-fused ANO2 (unknown origin) expressed in FRT cells after 20 mins by fluorescence quenching method; type: cell-based
T2 sequence (Q9NQ90 whole entry): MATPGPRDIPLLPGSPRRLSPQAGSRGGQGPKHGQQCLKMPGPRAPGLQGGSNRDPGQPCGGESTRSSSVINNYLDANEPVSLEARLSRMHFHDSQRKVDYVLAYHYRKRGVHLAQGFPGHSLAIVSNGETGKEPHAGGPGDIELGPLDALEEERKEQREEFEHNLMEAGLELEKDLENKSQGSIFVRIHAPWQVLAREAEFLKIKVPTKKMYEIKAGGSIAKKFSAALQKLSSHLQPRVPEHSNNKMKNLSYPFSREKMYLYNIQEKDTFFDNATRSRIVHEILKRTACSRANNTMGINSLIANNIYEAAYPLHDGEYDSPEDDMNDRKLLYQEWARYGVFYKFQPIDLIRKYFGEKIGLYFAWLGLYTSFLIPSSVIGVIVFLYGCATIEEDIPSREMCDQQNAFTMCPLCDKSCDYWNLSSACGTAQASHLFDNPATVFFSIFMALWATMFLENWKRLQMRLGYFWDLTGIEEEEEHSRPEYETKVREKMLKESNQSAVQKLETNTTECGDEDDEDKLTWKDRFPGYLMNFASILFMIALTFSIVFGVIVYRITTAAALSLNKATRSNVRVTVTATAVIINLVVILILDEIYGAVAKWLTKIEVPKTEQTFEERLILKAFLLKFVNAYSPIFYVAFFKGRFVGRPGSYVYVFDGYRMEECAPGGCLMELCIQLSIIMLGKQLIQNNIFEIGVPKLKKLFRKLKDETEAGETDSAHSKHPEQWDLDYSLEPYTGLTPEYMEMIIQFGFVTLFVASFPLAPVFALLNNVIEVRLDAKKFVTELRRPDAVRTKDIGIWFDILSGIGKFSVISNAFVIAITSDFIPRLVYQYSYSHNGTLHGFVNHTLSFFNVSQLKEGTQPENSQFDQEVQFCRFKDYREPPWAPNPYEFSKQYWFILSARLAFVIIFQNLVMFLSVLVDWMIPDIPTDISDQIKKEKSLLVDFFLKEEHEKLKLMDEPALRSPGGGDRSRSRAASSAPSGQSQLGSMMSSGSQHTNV

[3] = target: T3, ANO2 (Anoctamin-2) (Homo sapiens, UniProt Q9NQ90); experiment: Inhibition of YFP-fused ANO2 (unknown origin) expressed in FRT cells after 20 mins by fluorescence quenching method relative to untreated control; type: cell-based; design: concentration or dose not given beside the values; conditions: FRT cells expressing YFP-fused ANO2
T3 sequence (Q9NQ90 whole entry): T2 sequence (Q9NQ90 whole entry)
How it was run: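 FRT cells stably co-expressing YFP-H148Q/I152L/F46L and ANO1 or ANO2, seeded 2×10^4 per well and grown 48 h. After PBS washes, compound given for 20 min. At 2 s, 70 mM I⁻ solution containing 200 µM ATP added; fluorescence read every 0.4 s for 6 s. Inhibition taken from initial slope of quenching; mean ± S.E., n = 3.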

[4] = Half life in rat plasma at 5 uM by LC-MS/MS analysis; type: ADME, cell-free
How it was run: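 Compound at 5 µM final in rat plasma, shaken at 37 °C and sampled at 0, 30, 60, 120 and 240 min. Reaction stopped with three volumes of ice-cold acetonitrile and protein spun out. Supernatant analysed by LC-MS/MS on a C18 column with formic acid/water–ACN mobile phase. Percent parent remaining taken from peak areas; n = 3.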

[5] = system: PC-3; experiment: Cytotoxicity against human PC3 cells assessed as reduction in cell viability at 10 uM after 48 hrs by MTS assay; type: functional, cell-based
How it was run: (§1)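 PC3, MCF7 and BxPC3 cells grown in RPMI1640 with 10% FBS, plated and held 24 h in 2% FBS medium. At about 20% confluency, compound added at 0.01–30 µM for 48 h, with medium and compound replaced every 24 h. MTS reagent applied for 1 h and formazan absorbance read at 490 nm; mean ± S.E., n = 3.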

[6] = system: MCF7; experiment: Cytotoxicity against human MCF7 cells assessed as reduction in cell viability at 10 uM after 48 hrs by MTS assay; type: functional, cell-based; how it was run: as §1
[7] = system: BXPC-3; experiment: Cytotoxicity against human BxPC3 cells assessed as reduction in cell viability at 10 uM after 48 hrs by MTS assay; type: functional, cell-based; how it was run: as §1
[8] = target: T4, Anoctamin-1 (Homo sapiens) (UniProt Q5XXA6); experiment: Inhibition of ANO1 (unknown origin) expressed in FRT cells assessed as reduction in ATP-induced chloride current after 20 mins by electrophysiological assay; type: cell-based
T4 sequence (whole entry): T1 sequence (Q5XXA6 whole entry)

[9] = target: Cystic fibrosis transmembrane conductance regulator (Homo sapiens, UniProt P13569); experiment: Inhibition of wild type human CFTR expressed in FRT cells assessed as reduction in forskolin-induced chloride current at 30 to 100 uM after 20 mins by electrophysiological assay; type: cell-based
Chain of Cystic fibrosis transmembrane conductance regulator (P13569 whole entry): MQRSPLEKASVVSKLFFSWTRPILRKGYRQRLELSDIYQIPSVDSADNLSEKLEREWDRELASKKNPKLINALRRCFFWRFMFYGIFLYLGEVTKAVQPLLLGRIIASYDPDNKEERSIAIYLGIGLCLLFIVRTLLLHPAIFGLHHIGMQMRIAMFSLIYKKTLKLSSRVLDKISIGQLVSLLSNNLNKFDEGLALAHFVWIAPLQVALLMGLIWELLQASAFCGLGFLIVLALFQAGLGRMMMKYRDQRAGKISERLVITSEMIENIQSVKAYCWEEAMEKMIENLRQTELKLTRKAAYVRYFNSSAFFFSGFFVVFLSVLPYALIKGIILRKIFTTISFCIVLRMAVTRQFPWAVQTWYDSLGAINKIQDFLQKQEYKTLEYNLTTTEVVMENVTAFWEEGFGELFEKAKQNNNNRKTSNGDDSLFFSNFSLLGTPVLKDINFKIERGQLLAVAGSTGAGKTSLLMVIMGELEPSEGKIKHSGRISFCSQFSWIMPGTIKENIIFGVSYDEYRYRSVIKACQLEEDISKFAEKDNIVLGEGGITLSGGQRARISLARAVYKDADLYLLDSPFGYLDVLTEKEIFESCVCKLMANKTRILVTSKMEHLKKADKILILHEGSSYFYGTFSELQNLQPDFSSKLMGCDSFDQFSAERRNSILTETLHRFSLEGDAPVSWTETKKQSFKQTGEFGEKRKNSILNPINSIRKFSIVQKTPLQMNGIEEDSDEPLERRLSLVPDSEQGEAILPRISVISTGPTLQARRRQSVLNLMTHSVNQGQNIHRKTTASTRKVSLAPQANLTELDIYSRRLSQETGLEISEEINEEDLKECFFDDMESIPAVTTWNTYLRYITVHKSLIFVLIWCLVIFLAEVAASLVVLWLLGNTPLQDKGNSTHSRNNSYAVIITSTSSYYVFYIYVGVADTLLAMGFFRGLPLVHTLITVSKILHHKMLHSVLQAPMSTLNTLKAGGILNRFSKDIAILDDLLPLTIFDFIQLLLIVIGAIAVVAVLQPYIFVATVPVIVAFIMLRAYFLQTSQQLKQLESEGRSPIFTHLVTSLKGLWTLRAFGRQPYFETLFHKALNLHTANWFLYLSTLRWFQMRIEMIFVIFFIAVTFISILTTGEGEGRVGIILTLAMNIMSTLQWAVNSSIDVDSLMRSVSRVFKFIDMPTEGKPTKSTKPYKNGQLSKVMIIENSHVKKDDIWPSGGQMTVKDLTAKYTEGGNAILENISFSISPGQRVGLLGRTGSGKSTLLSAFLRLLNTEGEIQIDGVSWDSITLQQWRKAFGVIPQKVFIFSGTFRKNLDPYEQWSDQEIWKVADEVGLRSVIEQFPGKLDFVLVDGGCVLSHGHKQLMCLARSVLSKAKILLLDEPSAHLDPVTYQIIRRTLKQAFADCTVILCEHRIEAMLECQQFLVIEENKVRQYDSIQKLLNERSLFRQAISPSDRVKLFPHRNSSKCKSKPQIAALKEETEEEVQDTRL
How it was run: (§2)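 Ussing chamber, FRT monolayers expressing ANO1, ANO2 or human WT-CFTR. Basolateral side permeabilised with amphotericin B (250 µg/mL) in HCO3⁻-buffered solution, pH 7.4; apical side half-Cl⁻ (65 mM NaCl replaced by gluconate). Run at 37 °C under 95% O2/5% CO2. Compound applied apically for 20 min, then ANO1/2 activated with 100 µM ATP or CFTR with 20 µM forskolin. Apical current recorded; n = 3–6.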

[10] = organism: Homo sapiens; experiment: Selectivity for ANO1 (unknown origin) over ANO2 (unknown origin)
[11] = organism: Homo sapiens; experiment: Selectivity for ANO1 (unknown origin) over wild type human CFTR
[12] = system: PC-3; experiment: Cytotoxicity against human PC3 cells assessed as reduction in cell viability after 48 hrs by MTS assay; type: functional, cell-based; how it was run: as §1
[13] = system: MCF7; experiment: Cytotoxicity against human MCF7 cells assessed as reduction in cell viability after 48 hrs by MTS assay; type: functional, cell-based; how it was run: as §1
[14] = system: BXPC-3; experiment: Cytotoxicity against human BxPC3 cells assessed as reduction in cell viability after 48 hrs by MTS assay; type: functional, cell-based; how it was run: as §1
[15] = system: PC-3; experiment: Inhibition of ANO1 protein expression level in human PC3 cells at 3 to 10 uM after 24 hrs by Western blot analysis; type: functional, cell-based
How it was run: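 PC3 cells exposed to compound for 24 h and lysed in NP-40/deoxycholate buffer with protease and phosphatase inhibitors. Lysate cleared at 15000 g, resolved on 4–12% Tris-glycine gel and transferred to PVDF. Blocked in 4% milk/TBST, probed with anti-ANO1 (1:500) then anti-rabbit secondary (1:2000), and detected by ECL.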

[16] = target: CFTR (cystic fibrosis transmembrane conductance regulator) (Homo sapiens, UniProt P13569); experiment: Inhibition of wild type human CFTR expressed in FRT cells assessed as reduction in forskolin-induced chloride current at 10 uM after 20 mins by electrophysiological assay; type: cell-based; conditions: FRT cells expressing wild type human CFTR; how it was run: as §2
Chain of CFTR (cystic fibrosis transmembrane conductance regulator) (P13569 whole entry): as above

SMILES | IC50 ([1]; read-out: IC50) [µM] | IC50 ([2]; read-out: IC50) [µM] | IC50 [2] | inhibition at 20 min [3] [%] | also measured
COc1cccc(-c2nnc(COc3ccc(Cl)cc3C)o2)c1 | > 100 | > 100 |  |  | 
COc1ccccc1CNNC(=O)COc1ccc(Cl)cc1C |  | > 100 |  |  | 
Cc1cc(Cl)ccc1OCC(=O)N/N=C/c1ccccc1F | 0.89 |  | Not Active | < 20 | 
Cc1cc(Cl)ccc1OCc1nnc(-c2cccc(F)c2)o1 | > 100 | > 100 |  |  | 
Cc1cc(Cl)ccc1OCC(=O)N/N=C/c1ccco1 |  |  | Not Active | < 20 | 
Cc1cc(Cl)ccc1OCc1nnc(-c2cccc(OC(F)(F)F)c2)o1 | > 100 |  | Not Active | < 20 | 
Cc1cc(Cl)ccc1OCC(=O)N/N=C/c1ccccn1 |  | > 100 |  |  | 
Cc1cc(Cl)ccc1OC(F)(F)C(=O)N/N=C/c1ccccc1OC(F)(F)F | > 100 | > 100 |  |  | 
Cc1cc(Cl)ccc1OC(C)C(=O)N/N=C/c1ccccc1OC(F)(F)F (configuration not stated) | > 100 |  | Not Active |  | 
Cc1cc(Cl)ccc1OCc1nnc(-c2ccccc2C(F)(F)F)o1 | > 100 | > 100 |  |  | 
Cc1cc(Cl)ccc1OCC(=O)N/N=C/c1cccc(F)c1 | > 100 |  | Not Active | < 20 | 
COc1ccccc1/C=N/NC(=O)COc1ccc(Cl)cc1C |  |  |  |  | half-life at 5 µM [4]: 0.533 h
COc1cccc(/C=N/NC(=O)COc2ccc(Cl)cc2C)c1 | > 100 |  | Not Active | < 20 | 
COc1ccccc1/C=N/NC(=O)c1cc2cc(Cl)ccc2o1 | > 100 | > 100 |  |  | 
C/C(=N\NC(=O)COc1ccc(Cl)cc1C)c1ccccc1OC(F)(F)F |  | > 100 |  |  | 
Cc1cc(Cl)ccc1OCC(=O)N/N=C/c1ccccc1C(F)(F)F |  |  | Not Active | < 20 | 
Cc1cc(Cl)ccc1OCc1nnc(-c2ccccn2)o1 | > 100 |  | Not Active | < 20 | 
Cc1cc(Cl)ccc1OC(C)(C)C(=O)N/N=C/c1ccccc1OC(F)(F)F |  | > 100 |  |  | IC50 [1]: Not Active
Cc1cc(Cl)ccc1OCc1nnc(-c2ccccc2OC(F)(F)F)o1 | > 100 |  | Not Active | < 20 | 
Cc1cc(Cl)ccc1OCC(=O)N/N=C/c1cccc(OC(F)(F)F)c1 | > 100 |  | Not Active | < 20 | Activity [5]: inactive; Activity [6]: inactive; Activity [7]: inactive
Cc1cc(Cl)ccc1OCC(=O)N/N=C/c1ccccc1OC(F)(F)F |  |  | Not Active | < 20 | inhibition [8]: Dose-dependent effect; inhibition (INH) [9]: Not Active; Selectivity ratio [10]: > 1000; Selectivity ratio [11]: > 1000; Activity [12]: Dose-dependent effect; Activity [13]: Dose-dependent effect; Activity [14]: Dose-dependent effect; inhibition [15]: Active; half-life at 5 µM [4]: 1.73 h
Cc1cc(Cl)ccc1OCc1nnc(-c2ccccc2F)o1 |  | > 100 |  |  | 
O=C(O)c1ccc(/C=C2/SC(=S)N(c3cccc(C(F)(F)F)c3)C2=O)cc1 |  |  |  |  | inhibition at 20 min, 10 µM [16]: 100%
Cc1cc(Cl)ccc1OCc1nnc(-c2ccco2)o1 |  | > 100 |  |  | 
COc1ccccc1-c1nnc(-c2cc3cc(Cl)ccc3o2)o1 | > 100 | > 100 |  |  | 
